From PubChem BioAssay
ABHD5 PLIN5 PPI = ABHD5-PLIN5 interaction inhibitors, primary screen, cell lysate, split luciferase complementation, luminescence. Split G. princeps luciferase complementation, 4 h. hit rate 0.78% among 360,000. inhibition, % at 4 µM;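 active = inhibition above the mean inhibition across every tested compound plus 3 SD, cut at about 22% in these data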;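 note: 0% = DMSO only wells and the 100% control is not disclosed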
LEDGF integ inh = blockers of LEDGF/p75-dependent integrase strand transfer – biochemical, TR-FRET, high throughput, primary screen; HIV-1 integrase (with human LEDGF/p75); TR-FRET IN-LEDGF/p75 DNA integration, Eu/Cy5; inhibition, % at 3.7 µM; hit rate 0.64% among 370,000; AID 743269, 2014;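 active = inhibition above the screen-wide mean plus 3 SD, cut at about 13% in these data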;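 note: signal is the Cy5 over europium emission ratio at 671 and 618 nm; 0% = plate median of compound wells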
PRMT1 FP inh = PRMT1 methyltransferase inhibitors, primary screen, biochemical, fluorescence polarization | hit rate 1.3% among 370,000 | AID 652257, 2013 | inhibition, % at 2.79 µM | recombinant PRMT1, activity-based probe fluorescence polarization | Protein arginine N-methyltransferase 1 (Homo sapiens), Q99873;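 active = inhibition above about 21% made by adding two undisclosed values, limit read from the data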
UHRF1 binding = UHRF1 methylated DNA binding inhibitors, primary screen, counter-screen for MBD2 inhibitor project, biochemical, TR-FRET, human UHRF1, single concentration | AID 687016, 2013 | UHRF1 binding to methylated oligo | E3 ubiquitin-protein ligase UHRF1 (Homo sapiens), Q96T88 | hit rate 0.75% among 370,000 | inhibition, % at 4.4 µM;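 note: UHRF1 SRA domain binding a hemimethylated CpG hairpin DNA probe; 0% = median of test compound wells and 100% = reference inhibitor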
Target sequence (Q96T88 whole entry, looked up, the tested form may be a part): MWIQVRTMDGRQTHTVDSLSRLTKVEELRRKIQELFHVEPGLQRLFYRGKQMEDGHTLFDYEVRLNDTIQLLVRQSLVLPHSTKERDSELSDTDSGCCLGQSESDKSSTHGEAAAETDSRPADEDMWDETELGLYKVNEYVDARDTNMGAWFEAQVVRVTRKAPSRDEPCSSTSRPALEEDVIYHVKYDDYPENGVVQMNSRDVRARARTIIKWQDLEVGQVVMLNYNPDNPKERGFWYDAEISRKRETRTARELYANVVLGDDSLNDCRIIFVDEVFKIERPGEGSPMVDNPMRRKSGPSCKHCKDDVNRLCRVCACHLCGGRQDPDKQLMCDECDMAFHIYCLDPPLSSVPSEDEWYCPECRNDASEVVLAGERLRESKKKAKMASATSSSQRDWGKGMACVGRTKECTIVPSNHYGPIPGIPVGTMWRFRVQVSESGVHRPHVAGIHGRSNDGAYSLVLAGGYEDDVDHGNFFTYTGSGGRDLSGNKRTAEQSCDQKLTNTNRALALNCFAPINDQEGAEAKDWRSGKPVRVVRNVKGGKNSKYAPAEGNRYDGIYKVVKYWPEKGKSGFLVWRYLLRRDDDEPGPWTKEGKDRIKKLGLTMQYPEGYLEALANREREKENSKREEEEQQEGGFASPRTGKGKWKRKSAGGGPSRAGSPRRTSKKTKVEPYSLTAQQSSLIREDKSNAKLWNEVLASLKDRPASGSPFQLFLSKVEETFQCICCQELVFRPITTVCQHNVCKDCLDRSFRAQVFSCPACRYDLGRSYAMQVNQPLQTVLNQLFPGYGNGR
MBD2 inh = inhibitors of MBD2 binding to methylated DNA, primary screen, biochemical, TR-FRET, DNA-binding domain, human. Methyl-CpG-binding domain protein 2 (Homo sapiens), Q9UBB5. MBD2 binding to methylated oligonucleotide. inhibition, % at 4.4 µM. hit rate 0.31% among 370,000. AID 686964, 2013; in the data active = inhibition above about 13%
RBBP9 inhibitor = human RBBP9 inhibitors, primary screen, biochemical, fluorescence polarization, FP-Rh probe, HTS | inhibition, % at 7.94 µM | hit rate 0.2% among 220,000 | recombinant RBBP9;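 active = inhibition above the campaign mean of all tested compounds plus 3 SD, cut at about 14% in these data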;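 note: plate controls were DMSO wells with RBBP9 for no effect and wells lacking RBBP9 protein for full effect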
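Material: RBBP9 protein. Amount: RBBP9 at 2.5 µM in dispensed solution, before mixing. Schedule: 30 min then 45 min, 25 °C. Medium: Tris buffer pH 8.0, NaCl, Pluronic. Measured by: fluorescence polarization. Measure: percent inhibition from mP, scaled between DMSO and no-protein wells. Replication: one well per compound.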
RBBP9 inh conf = human RBBP9 inhibitors, retest, confirmation, biochemical, fluorescence polarization, FP-Rh probe, triplicate; inhibition, % at 7.94 µM; hit rate 36% among 410; recombinant RBBP9; shares compounds with RBBP9 inhibitor; AID 1537, 2009;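 active = inhibition above the hit cutoff derived for the primary screen, cut at about 15% in these data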;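 note: 0% = RBBP9 with DMSO and 100% = wells lacking RBBP9 protein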
ABHD5-PLIN5 conf = ABHD5-PLIN5 interaction inhibitors, confirmation, biochemical, luminescence | shares compounds with ABHD5 PLIN5 PPI | inhibition, % at 4 µM | hit rate 67% among 2,200 | AID 651612, 2012; in the data active = inhibition above about 23%;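 note: 0% = DMSO vehicle wells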
HNF4 counter = HNF4 dimerization inhibitors, counter-screen for ABHD5-PLIN5 interaction inhibitor project, biochemical, split-luciferase complementation, luminescence; shares compounds with ABHD5 PLIN5 PPI; inhibition, % at 4 µM; hit rate 77% among 2,200; AID 651674, 2012;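 active = mean inhibition across replicate wells exceeding the computed hit threshold, cut at about 13% in these data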;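 note: light from luciferase halves that rejoin when HNF4 fusion proteins dimerize; 0% = DMSO only wells and the 100% control is not given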
PRMT1 confirm = PRMT1 methyltransferase inhibitors, confirmation, biochemical, fluorescence polarization, triplicate. shares compounds with PRMT1 FP inh. recombinant His-PRMT1, activity-based probe fluorescence polarization. inhibition, % at 2.79 µM. hit rate 42% among 3,300. AID 687036, 2013;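 active = mean inhibition across replicates above the hit cutoff derived for the earlier primary screen, cut at about 22% in these data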
UHRF1 DNA bind = UHRF1 methylated DNA binding inhibitors, counter-screen for MBD2 inhibitor project, biochemical, TR-FRET, human UHRF1; shares compounds with MBD2 inh; UHRF1 binding to methylated oligonucleotide; inhibition, % at 4.4 µM; hit rate 25% among 1,000;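 note: UHRF1 SRA domain binding a labeled hemimethylated CpG hairpin DNA; 0% = vehicle only and 100% = reference inhibitor with vehicle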
MBD2 DBD conf = inhibitors of MBD2 binding to methylated DNA, confirmation, biochemical, TR-FRET, DNA-binding domain, human; shares compounds with MBD2 inh; TR-FRET MBD2-DBD binding to methylated oligonucleotide; inhibition, % at 4.4 µM; hit rate 26% among 1,000; in the data active = inhibition above about 14%
IN multimer up = HIV-1 IN multimer formation enhancers, counter-screen for LEDGF/p75 integration inhibitor project, biochemical, TR-FRET | hit rate 17% among 2,000 | shares compounds with LEDGF integ inh | activation, % at 7.7 µM | TR-FRET HIV-1 integrase multimerization | AID 1053131, 2014; in the data active = activation above about 8.9%
TRFRET interf = TR-FRET optical interference artefacts, confirmation, artefact control for LEDGF/p75-dependent integration inhibitor project, biochemical, HIV-1 IN multimerization | shares compounds with LEDGF integ inh | TR-FRET optical interference counterscreen | inhibition, % at 7.7 µM | 2,000 tested, under 10 active;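 active = inhibition above the mean over all tested compounds plus 3 SD, which no compound reached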;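 note: 0% = integrase with antibodies and DMSO and 100% = antibodies without integrase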
LEDGF integ conf = inhibitors of HIV-1 IN-LEDGF/p75 DNA integration, confirmation, biochemical, TR-FRET | shares compounds with LEDGF integ inh | TR-FRET LEDGF/p75-dependent HIV-1 integration | inhibition, % at 3.7 µM | hit rate 36% among 2,000 | AID 1053136, 2014; in the data active = inhibition above about 14%
* marks the source's active call; other numbers are inactive results; . = no result shown. An excerpt weighted towards active compounds, which were near 3.1% of everything screened. Cut-off read from the data, not from the text of the source, unless noted: active = inhibition above about 21%; inactive = the rest.

SMILES | ABHD5 PLIN5 PPI | LEDGF integ inh | PRMT1 FP inh | UHRF1 binding | MBD2 inh | RBBP9 inhibitor | ABHD5-PLIN5 conf | HNF4 counter | others
COCCCNC(=O)C[C@H]1C[C@@]2(C(=O)OC)C(=C[C@H](COCc3ccccc3)O[C@@H]2C)N(Cc2ccc3c(c2)OCO3)C1=O | . | 2.4 | -4.7 | -1.0 | -2.1 | . | . | .
Cc1ccc(-c2cc(-c3ccccc3)nc(Cl)n2)cc1 | -2.9 | -1.2 | -1.2 | -0.9 | 0.5 | -2.4 | . | .
CC(=O)NS(=O)(=O)c1ccc(NC(=O)/C=C/c2ccc(C)o2)cc1 | 27.6* | 7.6 | 27.4* | 11.4 | 1.8 | -9.4 | 49.5* | 62.5* | PRMT1 confirm=77.2*
COc1ccccc1OS(=O)(=O)c1ccc(NC(C)=O)cc1 | 3.1 | -0.6 | -2.1 | -0.3 | 1.6 | -9.4 | . | .
O=C(/C=C/c1ccccc1O)c1ccco1 | 61.4* | 2.1 | -5.0 | -3.7 | -0.3 | . | 82.9* | 78.3*
Cc1ccc(N2C(=O)CC(n3ccnc3)C2=O)cc1C (configuration not stated) | 0.9 | -1.6 | 2.4 | -1.1 | -1.1 | -8.2 | . | .
CC1=C(C(=O)Nc2ccccc2)C(c2ccc(Cl)cc2)n2c(s/c(=C/c3cccc(OCC(=O)O)c3)c2=O)=N1 (configuration not stated) | 27.3* | 3.3 | 26.3* | -0.5 | 2.8 | -21.9 | 48.7* | 29.0* | PRMT1 confirm=5.3
COc1ccc2c(c1)CNC2CS(=O)(=O)NCCc1ccccc1 (configuration not stated) | . | -3.7 | 5.0 | -10.7 | -1.4 | . | . | .
O=C(OCC(=O)N1N=C(c2ccc(Cl)cc2)CC1c1ccco1)c1cccnc1 (configuration not stated) | 49.3* | 1.3 | 39.6* | 4.2 | 5.1 | . | 29.4* | 26.5* | PRMT1 confirm=8.2
COc1ccccc1-c1cc(C(=O)NC2CCN(C)CC2)c2ccc(Cl)c(C)c2n1 | 31.7* | -1.4 | 3.6 | 10.1 | -0.4 | . | 19.7 | -2.7
COC(=O)C[C@@H]1CC[C@@H]2[C@H](COc3ccc(NC(=O)c4ccc(F)c(F)c4)cc3C(=O)N2C)O1 | . | -1.9 | 0.9 | 2.3 | -2.5 | . | . | .
Cc1ccc(S(=O)(=O)N(C)C[C@@H]2OCc3ccccc3-c3c(n(C)c4ccccc34)C(=O)N([C@H](C)CO)C[C@@H]2C)cc1 | 4.3 | -3.3 | 7.5 | 3.7 | 8.4 | . | . | .
COC(=O)C1CN(CCO)CCS(=O)(=O)N1Cc1cccc(Cl)c1 (configuration not stated) | . | -0.5 | -2.5 | -1.8 | 1.9 | . | . | .
c1coc(-c2nc(-c3ccco3)c(-c3ccco3)nc2-c2ccco2)c1 | 63.8* | 89.7* | 78.0* | 95.0* | 66.6* | 25.9* | . | . | RBBP9 inh conf=18.6*;PRMT1 confirm=15.0;UHRF1 DNA bind=41.9*;MBD2 DBD conf=19.6*;IN multimer up=8.5;TRFRET interf=-30.0;LEDGF integ conf=82.1*
Cc1ccc(/C=C2/NC(=O)N(Cc3ccccc3)C2=O)o1 | 44.1* | 4.5 | 66.4* | -5.5 | -1.8 | 6.8 | 58.2* | 68.4* | PRMT1 confirm=15.2
O=C(O)CCc1ccc(-c2ccc(Br)cc2)o1 | 29.0* | 4.8 | 62.3* | -3.3 | -4.9 | -16.4 | 24.0* | 71.2* | PRMT1 confirm=62.2*
Oc1ccc(-c2cn3c(n2)SCC3)cc1O | -8.6 | 52.1* | 16.9 | 3.6 | 3.8 | 20.9* | . | . | RBBP9 inh conf=51.3*;IN multimer up=72.4*;TRFRET interf=-257.7;LEDGF integ conf=58.5*
O=C(NN1C(=O)/C(=C/C=C/c2ccco2)SC1=S)c1ccccc1O | 12.4 | 81.3* | 41.9* | 95.0* | 56.4* | 22.9* | . | . | RBBP9 inh conf=15.5*;PRMT1 confirm=32.1*;UHRF1 DNA bind=66.3*;MBD2 DBD conf=29.6*;IN multimer up=72.8*;TRFRET interf=-259.2;LEDGF integ conf=79.7*
CCCCCn1nnnc1C1(C)CSCC(=O)N1Cc1ccco1 (configuration not stated) | . | -0.4 | -2.9 | 4.0 | -5.4 | . | . | .
O=C(Nc1ccccc1)c1nnsc1S(=O)c1ccc(Cl)cc1 (configuration not stated) | 33.8* | 0.5 | 81.3* | 2.0 | -3.0 | -6.9 | 90.0* | 106.2* | PRMT1 confirm=87.8*
